{"data": "Results from different studies", "cell line": "MCF7", "read-out": "cell growth or viability", "note": "pIC50: −log10 of the molar value."}
{"Structure (SMILES)": "COc1cccc2c1C(=O)c1c(O)c3c(c(O)c1C2=O)C[C@@](O)(C(=O)CO)C[C@@H]3O[C@H]1C[C@H](N)[C@H](O)[C@H](C)O1", "technique": "MTT", "time": "48 h", "pIC50": 7.22}
{"Structure (SMILES)": "O=C(NC(=S)NCc1ccccc1)c1ccc2ccccc2c1", "time": "48 h", "pIC50": 5.30}
{"Structure (SMILES)": "CSc1nc(/N=C/c2ccc(O)cc2)n(-c2ccc(C(=O)O)cc2)n1", "technique": "MTT", "pIC50": 4.46}
{"Structure (SMILES)": "Cc1ccc2nc(-c3ccc(Cl)cc3Cl)[nH]c2c1", "technique": "MTT", "time": "48 h", "pIC50": 4.24}
{"Structure (SMILES)": "COc1cc2ncnc(Nc3ccc(F)c(Cl)c3)c2cc1NC(=O)N/N=C/c1cccn1CCCN1CCN(C)CC1", "technique": "MTT", "time": "72 h", "pIC50": 5.61}
{"Structure (SMILES)": "O=c1[nH]cc(F)c(=O)[nH]1", "technique": "WST-1", "time": "48 h", "pIC50": 5.51}
{"Structure (SMILES)": "CS(=O)(=O)c1ccc(-n2cc(/C=N/N=c3\\[nH]c(-c4ccc([N+](=O)[O-])cc4)cs3)c(-c3ccc([N+](=O)[O-])cc3)n2)cc1", "technique": "MTT", "time": "48 h", "pIC50": 5.00}
{"Structure (SMILES)": "COc1ccnc(-c2cc(OC)ccn2)c1", "technique": "MTT", "time": "48 h", "pIC50": "< 4.30"}
{"Structure (SMILES)": "CC(=O)O[C@H]1C(=O)[C@@]2(C)[C@H]([C@H](OC(=O)c3ccccc3)[C@]3(O)C[C@H](OC(=O)[C@H](O)[C@@H](NC(=O)c4ccccc4)c4ccccc4)C(C)=C1C3(C)C)[C@]1(OC(C)=O)CO[C@@H]1C[C@@H]2O", "technique": "MTT", "time": "48 h", "pIC50": 8.22}
{"Structure (SMILES)": "FC(F)(F)c1cccc(Nc2ncnc3ccc(-c4ccc(Cl)cc4)cc23)c1", "technique": "MTT", "time": "24 h", "pIC50": 4.91}
{"Structure (SMILES)": "C=CCn1c(-c2ccc(Cl)cc2)nc2ccc(C)cc21", "technique": "MTT", "pIC50": 4.65}
{"Structure (SMILES)": "Oc1ncnc2cc(Nc3nc(-c4ccc(C(F)(F)F)cc4)cs3)ccc12", "technique": "MTT", "pIC50": 5.54}
{"Structure (SMILES)": "Cc1ccc2nc(-c3cccc(O)c3)[nH]c2c1", "technique": "MTT", "time": "48 h", "pIC50": "< 4.00"}
{"Structure (SMILES)": "Oc1cccc(Nc2ccc3ncnc(Nc4cccc(C(F)(F)F)c4)c3c2)c1", "technique": "MTT", "time": "24 h", "pIC50": 4.69}
{"Structure (SMILES)": "C=C1C(=O)[C@]2(OC)C(=O)O[C@@]34C[C@H](C)C(C(=O)O)=C[C@@H]3CCC[C@@H](C)C[C@@H](C)[C@H]1O[C@H]24", "technique": "ATP luminescence", "pIC50": 4.68}
{"Structure (SMILES)": "O=C(NC(=S)NCc1ccc(CNC(=S)NC(=O)c2ccc3ccccc3c2)cc1)c1ccc2ccccc2c1", "time": "48 h", "pIC50": 5.92}
{"Structure (SMILES)": "O=C(N/N=C/c1cccn1CCN1CCOCC1)Nc1cc2c(Nc3ccc(F)c(Cl)c3)ncnc2cc1O[C@H]1CCOC1", "technique": "MTT", "time": "72 h", "pIC50": 5.67}
{"Structure (SMILES)": "Nc1nc(Oc2ccccc2)nn1-c1ccc(C(=O)O)cc1", "technique": "MTT", "pIC50": 4.73}
{"Structure (SMILES)": "O=C(/C=C/c1ccc(O)c(O)c1)O[C@@H]1C[C@](O)(C(=O)O)C[C@@H](O)[C@H]1O", "technique": "WST-1", "time": "48 h", "pIC50": 5.02}
{"Structure (SMILES)": "COc1ccc(-c2nc3ccccc3[nH]2)cc1OC", "technique": "MTT", "time": "48 h", "pIC50": "< 4.00"}
{"Structure (SMILES)": "O=C(Nc1nnnn1C1CCCCC1)c1ccc2ccccc2c1", "time": "48 h", "pIC50": 5.62}
{"Structure (SMILES)": "CC(C)NCC(O)COc1ccccc1-c1ccccc1OCC(O)CNC(C)C (stereo not drawn)", "technique": "MTT", "time": "72 h", "pIC50": "< 4.12"}
{"Structure (SMILES)": "CCOc1ccc(-c2nc3ccccc3[nH]2)cc1", "technique": "MTT", "time": "48 h", "pIC50": "< 4.00"}
{"Structure (SMILES)": "O=C1NC(c2ccccc2)(c2ccccc2)C(=O)N1Cc1cn(-c2c3ccccc3nc3ccccc23)nn1", "technique": "MTT", "pIC50": 4.37}
{"Structure (SMILES)": "CC/C(=C(\\c1ccc(O)cc1)c1ccc(OCCN(C)C)cc1)c1ccccc1", "time": "5 days", "pIC50": 5.37}
{"Structure (SMILES)": "O=C(N/N=C/c1cccn1CCN1CCCC1)Nc1cc2c(Nc3ccc(F)c(Cl)c3)ncnc2cc1O[C@H]1CCOC1", "technique": "MTT", "time": "72 h", "pIC50": 5.92}
{"Structure (SMILES)": "Oc1cccc(-c2nc3ccccc3[nH]2)c1", "technique": "MTT", "time": "48 h", "pIC50": "< 4.00"}
{"Structure (SMILES)": "COc1cccc2c1C(=O)c1c(O)c3c(c(O)c1C2=O)C[C@@](O)(C(=O)CO)C[C@@H]3O[C@H]1C[C@H](N)[C@H](O)[C@H](C)O1", "technique": "MTT", "pIC50": 4.71}
{"Structure (SMILES)": "CC(=O)OC[C@H]1O[C@@H]([S-])[C@H](OC(C)=O)[C@@H](OC(C)=O)[C@@H]1OC(C)=O.CCP(CC)CC.[Au+]", "technique": "resazurin", "pIC50": 5.28}
{"Structure (SMILES)": "CC(C)Cc1ccc(-c2nn(-c3ccc(S(C)(=O)=O)cc3)cc2/C=N/N=c2\\[nH]c(-c3ccc(Br)cc3)cs2)cc1", "technique": "MTT", "time": "48 h", "pIC50": 5.08}
{"Structure (SMILES)": "O=S(=O)(NN=Cc1cn(CCN2CCOCC2)c2ccccc12)c1ccc(F)cc1", "technique": "MTT", "time": "48 h", "pIC50": 4.49}
{"Structure (SMILES)": "Cc1occc(=O)c1[O-].[Cl-].[W+4].c1cc[cH-]c1.c1cc[cH-]c1", "technique": "MTT", "pIC50": 3.48}
{"Structure (SMILES)": "O=C(N/N=C/c1cccn1CCN1CCCCC1)Nc1cc2c(Nc3ccc(F)c(Cl)c3)ncnc2cc1O[C@H]1CCOC1", "technique": "MTT", "time": "72 h", "pIC50": 5.62}
{"Structure (SMILES)": "Oc1c(Br)cc(Br)c2cccnc12", "technique": "MTT", "time": "48 h", "pIC50": "< 4.00"}
{"Structure (SMILES)": "Oc1ncnc2cc(Nc3nc(-c4ccc(Br)cc4)cs3)ccc12", "technique": "MTT", "pIC50": 5.31}
{"Structure (SMILES)": "COc1cc([C@@H]2c3cc4c(cc3[C@@H](O[C@@H]3O[C@@H]5CO[C@@H](C)O[C@H]5[C@H](O)[C@H]3O)[C@H]3COC(=O)[C@H]23)OCO4)cc(OC)c1O", "technique": "MTT", "time": "48 h", "pIC50": 4.48}
{"Structure (SMILES)": "O=C(/N=C1\\S/C(=C\\c2ccc(Cl)cc2)C(=O)N1C1CCCCC1)c1ccc2ccccc2c1", "time": "48 h", "pIC50": 5.16}
{"Structure (SMILES)": "FC(F)(F)c1cccc(Nc2ncnc3ccc(-c4ccsc4)cc23)c1", "technique": "MTT", "time": "24 h", "pIC50": 5.36}
{"Structure (SMILES)": "COc1cccc2c1C(=O)c1c(O)c3c(c(O)c1C2=O)C[C@@](O)(C(=O)CO)C[C@@H]3O[C@H]1C[C@H](N)[C@H](O)[C@H](C)O1", "technique": "resazurin", "time": "72 h", "pIC50": 6.62}
{"Structure (SMILES)": "Clc1ccc(-c2nc3ccccc3[nH]2)cc1", "technique": "MTT", "time": "48 h", "pIC50": 4.17}
{"Structure (SMILES)": "C[C@H]1O[C@@H](n2cc(F)c(=O)[nH]c2=O)[C@H](O)[C@@H]1O", "technique": "CCK-8", "time": "48 h", "pIC50": "< 4.30"}
{"Structure (SMILES)": "CN(C)CCCn1cccc1/C=N/NC(=O)Nc1cc2c(Nc3ccc(F)c(Cl)c3)ncnc2cc1O[C@H]1CCOC1", "technique": "MTT", "time": "72 h", "pIC50": 5.21}
{"Structure (SMILES)": "CS(=O)(=O)c1ccc(-n2cc(/C=N/N=c3\\[nH]c(-c4ccc(Br)cc4)cs3)c(-c3ccc(Br)cc3)n2)cc1", "technique": "MTT", "time": "48 h", "pIC50": 4.78}
{"Structure (SMILES)": "COc1cccc(C(=O)O[C@@H]2CN3Cc4c(cc5c(c4OC)OCO5)[C@@]24C=C[C@H](OC)C[C@@H]34)c1", "technique": "WST-1", "pIC50": "< 5.00"}
{"Structure (SMILES)": "COc1cc2ncnc(Nc3ccc(F)c(Cl)c3)c2cc1NC(=O)N/N=C/c1cccn1CCCN(C)C", "technique": "MTT", "time": "72 h", "pIC50": 5.90}
{"Structure (SMILES)": "O=c1[nH]c(=S)[nH]c2c1CCCN2", "technique": "MTT", "time": "72 h", "pIC50": "< 4.00"}
{"Structure (SMILES)": "COc1cc2ncnc(Nc3ccc(F)c(Cl)c3)c2cc1NC(=O)N/N=C/CN1CCCC1", "technique": "MTT", "time": "72 h", "pIC50": 5.12}
{"Structure (SMILES)": "O=[N+]([O-])c1ccc(-c2nc3ccccc3n2Cc2ccccc2)cc1", "technique": "MTT", "pIC50": 5.02}
